# Experimental data from ChEMBL document CHEMBL1125798, “Synthesis and biological activity of a series of diaryl-substituted alpha-cyano-beta-hydroxypropenamides, a new class of anthelmintic agents” (1991).
# What was measured:
# Assay type in all cases: functional
# Rodentolepis nana [1] = experiment: The compound was tested for anthelmintic activity against mice, infected with parasite Hymenolepis nana at a dose of 62(ppm in feed)
# Procedure, shortened: (§1)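 Compound was given in feed ad libitum from 24 h postinfection for 18 days, four mice per group. On day 19, N. dubius were counted in the duodenum and H. nana in the ileum. Result is % reduction of mean worm burden vs untreated control; ≤25% was recorded as 0.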
# Rodentolepis nana [2] = experiment: The compound was tested for anthelmintic activity against mice, infected with parasite Hymenolepis nana at a dose of 125(ppm in feed); procedure, shortened: as §1
# [3] = tested on: Heligmosomoides polygyrus; experiment: Anthelmintic activity against mice, infected with parasite Nematospiroides dubius, at a dose of 62(ppm in feed); procedure, shortened: as §1
# [4] = tested on: Heligmosomoides polygyrus; experiment: Anthelmintic activity against mice, infected with parasite Nematospiroides dubius, at a dose of 125(ppm in feed); procedure, shortened: as §1
# [5] = tested on: Heligmosomoides polygyrus; experiment: Anthelmintic activity against mice, infected with parasite Nematospiroides dubius, at a dose of 31 p.p.m. in feed; procedure, shortened: as §1
# Rodentolepis nana [6] = experiment: The compound was tested for anthelmintic activity against mice, infected with parasite Hymenolepis nana at a dose of 31 p.p.m. in feed; procedure, shortened: as §1
# Rodentolepis nana [7] = experiment: The compound was tested for anthelmintic activity against mice, infected with parasite Hymenolepis nana at a dose of 125 p.p.m. in feed; procedure, shortened: as §1
# [8] = tested on: Heligmosomoides polygyrus; experiment: Anthelmintic activity against mice, infected with parasite Nematospiroides dubius, at a dose of 125 ppm in feed; procedure, shortened: as §1
# [9] = tested on: Heligmosomoides polygyrus; experiment: Anthelmintic activity against mice, infected with parasite Nematospiroides dubius, at a dose of 1000(ppm in feed); procedure, shortened: as §1
# Rodentolepis nana [10] = experiment: The compound was tested for anthelmintic activity against mice, infected with parasite Hymenolepis nana at a dose of 1000(ppm in feed); procedure, shortened: as §1
# Ascaris suum [11] = experiment: Effect on incorporation of [32Pi] by isolated Ascaris suum mitochondria at a concentration of 3 uM
# Procedure, shortened: (§2)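 Body-wall muscle mitochondria from adult A. suum (4-5 mg protein) were preincubated for 5 min at 30 °C, pH 7.4, with inhibitor in 170 mM mannitol, 50 mM sucrose, 10 mM 32Pi-phosphate, 1 mM MgCl2, 0.4 mM ADP and 0.1 unit hexokinase. Reaction was started with 10 mM malate and stopped after 15 min with perchloric acid. 32P-organic phosphate and succinate were measured in extracts; duplicate runs.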
# Rodentolepis nana [12] = experiment: The compound was tested for anthelmintic activity against mice, infected with parasite Hymenolepis nana at a dose of 31(ppm in feed); procedure, shortened: as §1
# Ascaris suum [13] = experiment: Effect on incorporation of [32Pi] by isolated Ascaris suum mitochondria at a concentration of 10 uM; procedure, shortened: as §2
# Ascaris suum [14] = experiment: Effect on incorporation of [32Pi] by isolated Ascaris suum mitochondria at a concentration of 50 uM.; procedure, shortened: as §2
# Ovis aries [15] = experiment: Anthelmintic activity against sheep, infected with Trichostrongylus colubriformis, at a dose of 30 mg/kg.
# Procedure, shortened: (§3)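 Merino ewes and wethers (12-15 months, 25-35 kg) received L3 intraruminally on day 0. Susceptible strains: H. contortus 6000, O. circumcincta 8000, T. colubriformis 8000. Benzimidazole-resistant strains: 8000, 9000, 9000. Animals were allocated by day-27 fecal egg count (n = 4-7) and given a single intraruminal dose in 0.5% carboxymethylcellulose saline. Adult worms in abomasum and small intestine were counted on day 35. Result is mean % reduction vs untreated controls.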
# Ovis aries [16] = experiment: Anthelmintic activity against sheep, infected with Haemonchus contortus, at a dose of 20 mg/kg.; procedure, shortened: as §3
# Ovis aries [17] = experiment: Anthelmintic activity against sheep, infected with Ostertagia circumcincta, at a dose of 30 mg/kg.; procedure, shortened: as §3
# Ovis aries [18] = experiment: Anthelmintic activity against sheep, infected with Ostertagia circumcincta, at a dose of 20 mg/kg.; procedure, shortened: as §3
# Rodentolepis nana [19] = experiment: Anthelmintic activity against mice infected with parasite Hymenolepis nana at a dose of 62(ppm in feed).; procedure, shortened: as §1
# [20] = tested on: Heligmosomoides polygyrus; experiment: Anthelmintic activity against mice, infected with parasite Nematospiroides dubius, at a dose of 31(ppm in feed); procedure, shortened: as §1
# Ascaris suum [21] = experiment: Effect on incorporation of [32Pi] by isolated Ascaris suum mitochondria at a concentration of 0 uM; procedure, shortened: as §2
# Ascaris suum [22] = experiment: Effect on succinate formation by isolated Ascaris suum mitochondria at a concentration of 10 uM; procedure, shortened: as §2
# [23] = tested on: Heligmosomoides polygyrus; experiment: Anthelmintic activity against mice infected with parasite Nematospiroides dubius, at a dose of 62(ppm in feed).; procedure, shortened: as §1
# Ascaris suum [24] = experiment: Effect on succinate formation by isolated Ascaris suum mitochondria at a concentration of 3 uM; procedure, shortened: as §2
# Ascaris suum [25] = experiment: Effect on succinate formation by isolated Ascaris suum mitochondria at a concentration of 25 uM; procedure, shortened: as §2
# Ovis aries [26] = experiment: Anthelmintic activity against sheep, infected with Trichostrongylus colubriformis, at a dose of 20 mg/kg.; procedure, shortened: as §3
# Ovis aries [27] = experiment: Anthelmintic activity against sheep, infected with Haemonchus contortus, at a dose of 30 mg/kg.; procedure, shortened: as §3
# Ascaris suum [28] = experiment: Effect on succinate formation by isolated Ascaris suum mitochondria at a concentration of 50 uM; procedure, shortened: as §2
# Ascaris suum [29] = experiment: Effect on succinate formation by isolated Ascaris suum mitochondria at a concentration of 0 uM; procedure, shortened: as §2
# Ascaris suum [30] = experiment: Effect on incorporation of [32Pi] by isolated Ascaris suum mitochondria at a concentration of 25 uM; procedure, shortened: as §2
# Rodentolepis nana [31] = experiment: The compound was tested for anthelmintic activity against mice, infected with parasite Hymenolepis nana at a dose of 875(ppm in feed); procedure, shortened: as §1
# [32] = tested on: Heligmosomoides polygyrus; experiment: Anthelmintic activity against mice, infected with parasite Nematospiroides dubius, at a dose of 875(ppm in feed); procedure, shortened: as §1
# Rodentolepis nana [33] = experiment: Anthelmintic activity against mice infected with parasite Hymenolepis nana at a dose of 125 ppm (in feed); procedure, shortened: as §1
# [34] = tested on: Heligmosomoides polygyrus; experiment: Anthelmintic activity against mice, infected with parasite Nematospiroides dubius, at a dose of 125 (ppm in feed); procedure, shortened: as §1
# [35] = tested on: Heligmosomoides polygyrus; experiment: Anthelmintic activity against mice, infected with parasite Nematospiroides dubius, at a dose of 250 pm in feed); procedure, shortened: as §1
# Rodentolepis nana [36] = experiment: The compound was tested for anthelmintic activity against mice, infected with parasite Hymenolepis nana at a dose of 250(ppm in feed); procedure, shortened: as §1
structure (smiles),measurement,setting,value
N#C/C(C(=O)Nc1ccc(C(F)(F)F)cc1)=C(/O)c1ccc(Br)cc1,Reduction,Rodentolepis nana [1],92%
same,Reduction,Rodentolepis nana [2],100%
same,Reduction,[3],45%
same,Reduction,[4],99%
COC(=O)Nc1nc2cc([S+]([O-])c3ccccc3)ccc2[nH]1 (stereo unspecified) [OXFENDAZOLE],Reduction,[5],100%
same,Reduction,Rodentolepis nana [6],0%
same,Reduction,Rodentolepis nana [7],100%
same,Reduction,[8],100%
N#C/C(C(=O)Nc1ccccc1)=C(/O)c1ccccc1,Reduction,[9],0%
same,Reduction,Rodentolepis nana [10],0%
N#C/C(C(=O)Nc1ccc(C(F)(F)F)cc1)=C(/O)c1ccc(C(F)(F)F)cc1,EC,Ascaris suum [11],0.35 uM 15min-1 mg-1
same,Reduction,Rodentolepis nana [12],0%
same,EC,Ascaris suum [13],0.28 uM 15min-1 mg-1
same,EC,Ascaris suum [14],0.05 uM 15min-1 mg-1
same,Reduction,Ovis aries [15],0%
same,Reduction,Ovis aries [16],100%
same,Reduction,Ovis aries [17],0%
same,Reduction,Ovis aries [18],66%
same,Reduction,Rodentolepis nana [19],0%
same,Reduction,[20],76%
same,EC,Ascaris suum [21],0.39 uM 15min-1 mg-1
same,EC,Ascaris suum [22],0.75 uM 15min-1 mg-1
same,Reduction,[23],100%
same,EC,Ascaris suum [24],0.63 uM 15min-1 mg-1
same,EC,Ascaris suum [25],0.86 uM 15min-1 mg-1
same,Reduction,Ovis aries [26],0%
same,Reduction,Ovis aries [27],100%
same,EC,Ascaris suum [28],1.17 uM 15min-1 mg-1
same,EC,Ascaris suum [29],0.48 uM 15min-1 mg-1
same,EC,Ascaris suum [30],0.15 uM 15min-1 mg-1
N#C/C(C(=O)Nc1ccc(C(F)(F)F)cc1)=C(/O)c1ccccc1,Reduction,Rodentolepis nana [31],0%
same,Reduction,[32],0%
N#C/C(C(=O)Nc1ccc([N+](=O)[O-])cc1)=C(/O)c1ccc(C(F)(F)F)cc1,Reduction,Rodentolepis nana [33],0%
same,Reduction,[34],50%
same,Reduction,[35],100%
same,Reduction,Rodentolepis nana [36],100%
